Assay results pooled from the literature.
Each line is one published result; the experiments were not run side by side.
Target: Serine/threonine-protein kinase 32C (STK32C, Homo sapiens, UniProt Q86UX6)

Structure (SMILES)	test	setting	measurement	result
CO[C@@H]1[C@H](N(C)C(=O)c2ccccc2)C[C@H]2O[C@]1(C)n1c3ccccc3c3c4c(c5c6ccccc6n2c5c31)C(=O)NC4	enzyme activity, inhibitor	1 µM	inhibition	0%
COc1ccc2oc(-c3ccc4nc(N)oc4c3)c/c(=N\c3ccccc3NC(=O)CCN)c2c1	binding	1 µM	remaining binding	100%
Cc1ccc(NC(=O)c2ccnc(C(F)(F)F)c2)cc1-c1cc(OCCO)nc(N2CCOCC2)c1	binding	1 µM	remaining binding	100%
CCCCC(=O)Nc1ccc(-c2ccc3ncn(CCC)c(=O)c3c2)cn1	binding, competition with immobilised ligand	0.5 µM	remaining binding	92%
CC(C)S(=O)(=O)c1ccc2nccc(Nc3ccc4sc(C5CCCC5)nc4c3)c2c1	enzyme activity, inhibitor	1 µM	activity vs control	102%
C=CC(=O)N1CCC[C@@H](n2nc(-c3ccc(Oc4ccccc4)cc3)c3c(N)ncnc32)C1	enzyme activity, inhibitor	1 µM	inhibition	14%
C[C@H]1CC[C@H](n2c3cnccc3c3cnc(Nc4ccc5c(n4)CCN(C(=O)CO)C5)nc32)CC1	cell-free assay	1 µM	remaining signal	100%
N#Cc1ccc(NC(=O)Nc2ccccc2)cc1	cell-free assay, competition with immobilised ligand	25 µM	remaining binding	77%
Cc1cc(O)c(-c2ccc([C@@H](C)CN(C)C)cc2)c2c1[nH]c(=O)c1sccc12	enzyme activity, inhibitor	0.1 µM, lysate	inhibition	-1.49%
C#Cc1cnc(Nc2ccnc(CO)c2)nc1Nc1ccccc1S(C)(=O)=NC#N (stereo not shown)	cell-free assay	1 µM	remaining signal	100%
